Results as given in ChEMBL document CHEMBL3632620, “Synthesis, characterization, crystal structure determination and biological screening of novel N-1 and C5 alkyl substituted scaffolds of pyrimidine” (2015).
≈ marks a conversion by molar mass, not a printed value. Calls of active or inactive are those of the source. No cut-off for these calls is given here.

Key:
[1] = system: Salmonella enterica subsp. enterica serovar Abony; test: Antibacterial activity against Salmonella abony NCTC 6017 assessed as growth inhibition at 100 ug/ml after 8 to 24 hrs by agar well diffusion method; format: functional; conditions: read-out: DIZ
Method in brief: (§1)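 Agar well diffusion on nutrient agar (peptone, yeast extract, NaCl, 2% agar, pH 7). Suspensions were set to 0.5 McFarland in sterile water, final inoculum 5x10^7 CFU/mL. Plates were swabbed and left 15 min, then ~4 mm wells received 100 µL compound in DMSO, with DMSO as control. Plates stood 2 h at room temperature, then 24 h at 37 °C. Inhibition zone diameter was measured.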

[2] = system: Staphylococcus epidermidis; test: Antibacterial activity against Staphylococcus epidermidis ATCC 12228 assessed as growth inhibition at 25 ug/ml after 8 to 24 hrs by agar well diffusion method; format: functional; method in brief: as §1
[3] = system: Staphylococcus epidermidis; test: Antibacterial activity against Staphylococcus epidermidis ATCC 12228 assessed as growth inhibition at 100 ug/ml after 8 to 24 hrs by agar well diffusion method; format: functional; conditions: for zone of inhibition at 100 µg/mL: read-out: DIZ; method in brief: as §1
Staphylococcus aureus [4] = test: Antibacterial activity against Staphylococcus aureus ATCC 6538P after 24 to 48 hrs; format: functional
Method in brief: (§2)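 Broth MIC in nutrient broth, pH 7.0. Inoculum came from a 16 h culture set to 0.5 McFarland, then diluted 10-fold to 1.2x10^7 CFU/mL. Compounds went from a 4 mg/mL DMSO stock to final 250 to 0.03 µg/mL. Controls were inoculum without compound and compound without inoculum. Incubation was 24-48 h at 37 °C. Then 5 µL was spotted onto agar for 24 h at 37 °C. MIC is the lowest concentration with no visible growth.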

[5] = system: Salmonella enterica subsp. enterica serovar Abony; test: Antibacterial activity against Salmonella abony NCTC 6017 after 24 to 48 hrs; format: functional; method in brief: as §2
[6] = system: Staphylococcus epidermidis; test: Antibacterial activity against Staphylococcus epidermidis ATCC 12228 after 24 to 48 hrs; format: functional; method in brief: as §2
Escherichia coli [7] = test: Antibacterial activity against Escherichia coli ATCC 8739 assessed as growth inhibition at 25 ug/ml after 8 to 24 hrs by agar well diffusion method; format: functional; conditions: read-out: DIZ; method in brief: as §1
Escherichia coli [8] = test: Antibacterial activity against Escherichia coli ATCC 8739 assessed as growth inhibition at 100 ug/ml after 8 to 24 hrs by agar well diffusion method; format: functional; conditions: read-out: DIZ; method in brief: as §1
Staphylococcus aureus [9] = test: Antibacterial activity against Staphylococcus aureus ATCC 6538P assessed as growth inhibition at 25 ug/ml after 8 to 24 hrs by agar well diffusion method; format: functional; conditions: read-out: DIZ; method in brief: as §1
Staphylococcus aureus [10] = test: Antibacterial activity against Staphylococcus aureus ATCC 6538P assessed as growth inhibition at 100 ug/ml after 8 to 24 hrs by agar well diffusion method; format: functional; conditions: read-out: DIZ; method in brief: as §1
[11] = system: Salmonella enterica subsp. enterica serovar Abony; test: Antibacterial activity against Salmonella abony NCTC 6017 assessed as growth inhibition at 25 ug/ml after 8 to 24 hrs by agar well diffusion method; format: functional; conditions: read-out: DIZ; method in brief: as §1
Escherichia coli [12] = test: Antibacterial activity against Escherichia coli ATCC 8739 after 24 to 48 hrs; format: functional; method in brief: as §2
Escherichia coli [13] = test: Antibacterial activity against Escherichia coli ATCC 8739 assessed as growth inhibition at 25 to 100 ug/ml at 12 hrs by agar well diffusion method; format: functional, organism-based
Staphylococcus aureus [14] = test: Antibacterial activity against Staphylococcus aureus ATCC 6538P assessed as growth inhibition at 25 to 100 ug/ml at 12 hrs by agar well diffusion method; format: functional, organism-based
[15] = system: Salmonella enterica subsp. enterica serovar Abony; test: Antibacterial activity against Salmonella abony NCTC 6017 assessed as growth inhibition at 25 to 100 ug/ml at 12 hrs by agar well diffusion method; format: functional, organism-based
[16] = system: Staphylococcus epidermidis; test: Antibacterial activity against Staphylococcus epidermidis ATCC 12228 assessed as growth inhibition at 25 to 100 ug/ml at 12 hrs by agar well diffusion method; format: functional, organism-based

| MIC (Staphylococcus aureus [4]) | MIC [5] | MIC [6] | MIC (Escherichia coli [12]) | Structure (SMILES) | zone of inhibition at 100 µg/mL [1] | zone of inhibition at 25 µg/mL ([2]; read-out: DIZ) | zone of inhibition at 100 µg/mL [3] | zone of inhibition at 25 µg/mL (Escherichia coli [7]) | zone of inhibition at 100 µg/mL (Escherichia coli [8]) | zone of inhibition at 25 µg/mL (Staphylococcus aureus [9]) | zone of inhibition at 100 µg/mL (Staphylococcus aureus [10]) | zone of inhibition at 25 µg/mL [11] | diameter of the inhibition zone (DIZ) [2] | diameter of the inhibition zone (DIZ) [3] | Activity (Escherichia coli [13]) | Activity (Staphylococcus aureus [14]) | Activity [15] | Activity [16] |
| --- | --- | --- | --- | --- | --- | --- | --- | --- | --- | --- | --- | --- | --- | --- | --- | --- | --- | --- |
| 68 µg/mL (≈ 222 µM) | 68 µg/mL (≈ 222 µM) | > 250 µg/mL | 125 µg/mL (≈ 408 µM) | CCOC(=O)C1(C)C(C)NC(=O)N(C)C1c1ccc(O)cc1 (stereo not drawn) | 14 mm |  |  | 8 mm | 10 mm | 10 mm | 12 mm | 11 mm | inactive | inactive | inactive | inactive | inactive | inactive |
| 68 µg/mL (≈ 212 µM) | 68 µg/mL (≈ 212 µM) | > 250 µg/mL | 68 µg/mL (≈ 212 µM) | CCOC(=O)C1(C)C(C)NC(=O)N(C)C1c1ccc(OC)cc1 (stereo not drawn) | 13 mm |  |  | 13 mm | 14 mm | 10 mm | 12 mm | 10 mm | inactive | inactive | inactive | inactive | inactive | inactive |
| 125 µg/mL (≈ 430 µM) | 125 µg/mL (≈ 430 µM) | 68 µg/mL (≈ 234 µM) | 68 µg/mL (≈ 234 µM) | CCOC(=O)C1(C)C(C)NC(=O)N(C)C1c1ccccc1 (stereo not drawn) | 10 mm |  | 14 mm | 12 mm | 13 mm | 10 mm | 10 mm | 9 mm | inactive |  | inactive | inactive | inactive | inactive |
| 32 µg/mL (≈ 96 µM) | 16 µg/mL (≈ 48 µM) | > 250 µg/mL | 68 µg/mL (≈ 204 µM) | CCOC(=O)C1(C)C(C)NC(=O)N(C)C1c1ccc(N(C)C)cc1 (stereo not drawn) | 22 mm |  |  | 10 mm | 14 mm | 12 mm | 16 mm | 10 mm | inactive | inactive | inactive | inactive | inactive | inactive |
| 32 µg/mL (≈ 99.2 µM) | 32 µg/mL (≈ 99.2 µM) | > 250 µg/mL | 32 µg/mL (≈ 99.2 µM) | CCOC(=O)C1(C)C(C)NC(=S)N(C)C1c1ccc(O)cc1 (stereo not drawn) | 20 mm |  |  | 17 mm | 20 mm | 13 mm | 15 mm | 16 mm | inactive | inactive | inactive | inactive | inactive | inactive |
| 68 µg/mL (≈ 209 µM) | 125 µg/mL (≈ 385 µM) | 68 µg/mL (≈ 209 µM) | 32 µg/mL (≈ 98.5 µM) | CCOC(=O)C1(C)C(C)NC(=O)N(C)C1c1ccc(Cl)cc1 (stereo not drawn) | 10 mm |  | 13 mm | 10 mm | 14 mm | 12 mm | 16 mm | 9 mm | inactive |  | inactive | inactive | inactive | inactive |

Continued, compound first:

| Structure (SMILES) | MIC (Staphylococcus aureus [4]) | MIC [5] | MIC [6] | MIC (Escherichia coli [12]) | zone of inhibition at 100 µg/mL [1] | zone of inhibition at 25 µg/mL ([2]; read-out: DIZ) | zone of inhibition at 100 µg/mL [3] | zone of inhibition at 25 µg/mL (Escherichia coli [7]) | zone of inhibition at 100 µg/mL (Escherichia coli [8]) | zone of inhibition at 25 µg/mL (Staphylococcus aureus [9]) | zone of inhibition at 100 µg/mL (Staphylococcus aureus [10]) | zone of inhibition at 25 µg/mL [11] | diameter of the inhibition zone (DIZ) [2] | diameter of the inhibition zone (DIZ) [3] | Activity (Escherichia coli [13]) | Activity (Staphylococcus aureus [14]) | Activity [15] | Activity [16] |
| --- | --- | --- | --- | --- | --- | --- | --- | --- | --- | --- | --- | --- | --- | --- | --- | --- | --- | --- |
| O=C(N[C@H](CO)[C@H](O)c1ccc([N+](=O)[O-])cc1)C(Cl)Cl [CHLORAMPHENICOL] | 8 µg/mL (≈ 24.8 µM) | 4 µg/mL (≈ 12.4 µM) | 4 µg/mL (≈ 12.4 µM) |  | 32 mm | 14 mm | 35 mm | 20 mm | 24 mm | 20 mm | 28 mm | 19 mm |  |  |  |  |  |  |
| CCOC(=O)C1(C)C(C)NC(=O)N(C)C1c1ccccc1[N+](=O)[O-] (stereo not drawn) | 8 µg/mL (≈ 23.9 µM) | 16 µg/mL (≈ 47.7 µM) | > 250 µg/mL | 32 µg/mL (≈ 95.4 µM) | 24 mm |  |  | 13 mm | 18 mm | 14 mm | 28 mm | 15 mm | inactive | inactive | inactive | inactive | inactive | inactive |
| CCOC(=O)C1(C)C(C)NC(=S)N(C)C1c1ccc(OC)cc1 (stereo not drawn) | 32 µg/mL (≈ 95.1 µM) | 32 µg/mL (≈ 95.1 µM) | > 250 µg/mL | 16 µg/mL (≈ 47.6 µM) | 15 mm |  |  | 15 mm | 22 mm | 12 mm | 16 mm | 16 mm | inactive | inactive | inactive | inactive | inactive | inactive |
| CCOC(=O)C1(C)C(C)NC(=S)N(C)C1c1ccccc1 (stereo not drawn) | 68 µg/mL (≈ 222 µM) | 32 µg/mL (≈ 104 µM) | > 250 µg/mL | 16 µg/mL (≈ 52.2 µM) | 18 mm |  |  | 14 mm | 21 mm | 10 mm | 13 mm | 16 mm | inactive | inactive | inactive | inactive | inactive | inactive |
| CCOC(=O)C1(C)C(C)NC(=S)N(C)C1c1ccc(Cl)cc1 (stereo not drawn) | 16 µg/mL (≈ 46.9 µM) | 8 µg/mL (≈ 23.5 µM) | > 250 µg/mL | 16 µg/mL (≈ 46.9 µM) | 28 mm |  |  | 20 mm | 20 mm | 18 mm | 23 mm | 18 mm | inactive | inactive | inactive | inactive | inactive | inactive |
| CN[C@@H]1[C@H](O[C@H]2[C@H](O[C@H]3[C@H](O)[C@@H](O)[C@H](N=C(N)N)[C@@H](O)[C@@H]3N=C(N)N)O[C@@H](C)[C@]2(O)C=O)O[C@@H](CO)[C@H](O)[C@H]1O [STREPTOMYCIN] | 32 µg/mL (≈ 55 µM) | 32 µg/mL (≈ 55 µM) | > 250 µg/mL | 32 µg/mL (≈ 55 µM) | 18 mm |  |  | 14 mm | 16 mm | 12 mm | 16 mm | 25 mm | inactive | inactive |  |  |  |  |
